Values joined by “and” are separate entries in the source; they are usually repeats but may differ in a detail not shown here. Equal values may be shown once.

The target in assay [1] is Monoamine transporters; serotonin & dopamine (Rattus norvegicus) (UniProt P31652+P23977). The assay is described as follows: Relative affinity for dopamine over 5-HT transporters. It counts as protein assay. Summed up:
(§1)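 Selectivity ratios calculated from Ki values of the rat synaptosomal [3H]DA, [3H]NE and [3H]5-HT uptake inhibition assays.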

The target of assay [2] is Norepinephrine transporter (Rattus norvegicus, UniProt Q9WTR4). Description: Inhibition of [3H]NE uptake by Norepinephrine transporter of rat occipital cortex synaptosomes. It counts as subcellular, Brain. In a few lines: (§2)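 Rat parietal and occipital cortex P2 synaptosomes in ice-cold modified KRH buffer; preincubated with drug 30 min at 37 °C, then [3H]NE 8-10 nM added for 5 min. Stopped with cold Na-free glucosamine buffer, then filtered; scintillation counting. Specific uptake defined with 3 µM desipramine. Ki from IC50 using Km 54 nM. Six drug concentrations in triplicate, 2-5 experiments.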
Chain of Norepinephrine transporter (Q9WTR4 whole entry): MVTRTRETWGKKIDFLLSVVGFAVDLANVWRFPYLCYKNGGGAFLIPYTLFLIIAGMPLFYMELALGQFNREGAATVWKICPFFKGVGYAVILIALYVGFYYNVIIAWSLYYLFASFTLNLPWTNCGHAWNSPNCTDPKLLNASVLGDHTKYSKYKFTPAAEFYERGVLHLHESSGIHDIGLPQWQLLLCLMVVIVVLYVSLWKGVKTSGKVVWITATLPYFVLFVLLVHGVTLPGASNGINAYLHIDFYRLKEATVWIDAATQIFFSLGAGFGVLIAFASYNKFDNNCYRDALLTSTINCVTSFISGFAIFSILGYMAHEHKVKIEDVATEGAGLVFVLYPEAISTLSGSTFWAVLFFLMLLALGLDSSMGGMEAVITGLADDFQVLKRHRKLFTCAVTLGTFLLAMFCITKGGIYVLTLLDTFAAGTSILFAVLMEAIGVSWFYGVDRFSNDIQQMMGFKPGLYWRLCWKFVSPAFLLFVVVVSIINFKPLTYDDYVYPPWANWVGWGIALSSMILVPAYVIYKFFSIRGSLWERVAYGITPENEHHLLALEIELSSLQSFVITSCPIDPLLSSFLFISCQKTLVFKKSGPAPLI

The species entered for assay [3] is Rattus norvegicus. The assay is described as follows: Compound was evaluated for its ability to antagonizing norepinephrine (NE) high affinity uptake was determined using [3H]NE on synaptosomes prepared from rat occipital cortices. The note with it: Brain. In kind it is functional. In a few lines: as §2
The species entered for assay [4] is Rattus norvegicus. Description: Compound was evaluated for its ability to antagonizing serotonin high affinity uptake was determined using [3H]5-HT on synaptosomes prepared from rat midbrain or parietal cortices. Conditions: Brain. In kind it is functional.
The species named for assay [5] is Rattus norvegicus. Description: Compound was evaluated for its ability to inhibit the uptake of dopamine(DA) into nerve ending using [3H]DA on synaptosomes obtained from dissected rat striata. In kind it is functional. Conditions: Brain.
In assay [6] the target is Sodium-dependent serotonin transporter (Rattus norvegicus, UniProt P31652). Description: Inhibition of [3H]5-HT uptake by Serotonin transporter of rat midbrain or parietal synaptosomes. It counts as subcellular, Brain. In a few lines:
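Rat midbrain P2 synaptosomes in modified KRH buffer; preincubated with drug 30 min at 37 °C, then [3H]5-HT 4-5 nM for 5 min. Stopped with cold Na-free glucosamine buffer, then filtered; scintillation counting. […] Ki from IC50 using Km 53 nM. Six drug concentrations in triplicate, 2-5 experiments.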

For assay [7], the target named is Sodium-dependent dopamine transporter (Rattus norvegicus, UniProt P23977). The assay is described as follows: Inhibition of [3H]DA uptake by dopamine transporter of rat striata synaptosomes. In kind it is subcellular, Brain. Summed up: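 Rat striatum homogenised in 0.32 M sucrose, P2 synaptosomes resuspended in KRH buffer; preincubated with drug 30 min at 37 °C, then [3H]DA 3-5 nM final for 5 min. Stopped with cold Na-free glucosamine buffer, then filtered; scintillation counting. Six concentrations in triplicate, 2-5 experiments.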
Chain of Sodium-dependent dopamine transporter (P23977 whole entry): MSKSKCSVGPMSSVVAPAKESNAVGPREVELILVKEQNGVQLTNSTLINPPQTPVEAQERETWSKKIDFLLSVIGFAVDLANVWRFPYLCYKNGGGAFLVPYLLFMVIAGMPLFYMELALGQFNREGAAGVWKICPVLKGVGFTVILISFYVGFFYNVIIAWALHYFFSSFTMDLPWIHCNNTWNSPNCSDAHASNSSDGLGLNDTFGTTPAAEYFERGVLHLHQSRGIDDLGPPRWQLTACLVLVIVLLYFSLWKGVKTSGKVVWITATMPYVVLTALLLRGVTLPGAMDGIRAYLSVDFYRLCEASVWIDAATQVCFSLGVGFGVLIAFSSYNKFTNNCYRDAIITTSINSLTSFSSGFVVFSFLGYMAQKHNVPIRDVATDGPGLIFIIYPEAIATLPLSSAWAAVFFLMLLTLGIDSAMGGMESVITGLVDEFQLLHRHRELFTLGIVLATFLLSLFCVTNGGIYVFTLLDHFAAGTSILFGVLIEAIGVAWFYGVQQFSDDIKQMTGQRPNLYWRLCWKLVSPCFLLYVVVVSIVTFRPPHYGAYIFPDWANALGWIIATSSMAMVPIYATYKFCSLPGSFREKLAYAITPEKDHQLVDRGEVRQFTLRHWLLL

For assay [8], the target named is Monoamine transporters; Norepinephrine & serotonin (Rattus norvegicus) (UniProt P31652+Q9WTR4). Description: Relative affinity for norepinephrine over 5-HT transporters. It counts as protein assay. Summed up: as §1
The species entered for assay [9] is Rattus norvegicus. The assay is described as follows: Compound was evaluated for its ability to antagonizing norepinephrine (NE), high affinity uptake was determined using [3H]NE on synaptosomes prepared from rat occipital cortices. Conditions: Brain.

Chain of Monoamine transporters; serotonin & dopamine (Rattus norvegicus) (P23977 whole entry, looked up): as the sequence (P23977 whole entry) above
Chain of Monoamine transporters; serotonin & dopamine (Rattus norvegicus) (P31652 whole entry, looked up): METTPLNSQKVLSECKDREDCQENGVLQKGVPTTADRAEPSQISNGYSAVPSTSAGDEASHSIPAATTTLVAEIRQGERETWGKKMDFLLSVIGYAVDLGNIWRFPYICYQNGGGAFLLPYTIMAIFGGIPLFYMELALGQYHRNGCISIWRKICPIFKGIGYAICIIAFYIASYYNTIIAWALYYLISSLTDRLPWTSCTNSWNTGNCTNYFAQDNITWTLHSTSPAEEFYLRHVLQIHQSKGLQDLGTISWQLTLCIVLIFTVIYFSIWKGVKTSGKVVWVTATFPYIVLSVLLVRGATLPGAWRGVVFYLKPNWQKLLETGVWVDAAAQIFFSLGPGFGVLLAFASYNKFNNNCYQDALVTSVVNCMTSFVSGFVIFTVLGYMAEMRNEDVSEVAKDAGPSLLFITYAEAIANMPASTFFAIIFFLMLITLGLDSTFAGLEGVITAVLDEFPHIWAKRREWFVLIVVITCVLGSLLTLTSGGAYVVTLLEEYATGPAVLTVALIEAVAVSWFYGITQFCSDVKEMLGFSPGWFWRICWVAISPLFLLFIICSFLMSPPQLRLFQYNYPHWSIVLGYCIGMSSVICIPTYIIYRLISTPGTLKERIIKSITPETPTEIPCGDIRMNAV
Chain of Sodium-dependent serotonin transporter (P31652 whole entry): as the sequence (P31652 whole entry, looked up) above

Consider `CCc1ccc([C@H]2CCN(C)CC2C(=O)OC)cc1` (stereo partly specified), for which the Ratio is over 6 in assay [1] and over 4 in assay [8]. For the same compound, the Ki was over 1100 nM in assay [2], 255 nM in assay [6] and over 1700 nM in [7]. Also, the 50% inhibitory concentration (IC50) in [3] was over 1300 nM; in [4], 275 nM; in assay [5], over 1800 nM.

On to `COC(=O)[C@@H]1CN(C)CC[C@@H]1c1ccc(-c2ccccc2)cc1`, for which the Ratio in assay [1] is 2.8; in [8], 3.3. In addition, the Ki in [2] is 203 nM; in [6], 62 nM; in assay [7] it was 173 nM. Further, the IC50 in assay [3] is 239 nM; in assay [4], 67 nM; in [5], 184 nM.

For `COC(=O)[C@H]1[C@@H](OC(=O)c2ccccc2)C[C@@H]2CC[C@H]1N2C` [COCAINE], the IC50 in assay [9] worked out at 127 nM.

Take `COC(=O)[C@@H]1CNCC[C@H]1c1ccc2ccccc2c1`: the results for the Ratio in [1] and in assay [8] were 26 and 8.6, respectively. For the same compound, the inhibitory constant (Ki) was found to be 30 nM in [2], 3.5 nM in assay [6] and 90 nM in [7]. Further, the half-inhibitory concentration (IC50) in assay [3] is 34 nM; in [4], 3.9 nM; in assay [5], 97 nM.

As for `COC(=O)[C@@H]1CN(C)CC[C@H]1c1ccc2ccccc2c1`, the Ratio worked out at 0.45 in assay [1] and 0.14 in [8]. The values for the Ki in [2], in assay [6] and in assay [7] were 27 nM, 192 nM and 87 nM, respectively. The half-inhibitory concentration (IC50) stood at 209 nM in [4] and 94 nM in [5].

As to `C#Cc1ccc([C@H]2CCN(C)C[C@H]2C(=O)OC)cc1`, the Ratio in [1] is 1.1; in assay [8], 2.1. The inhibitory constant (Ki) stood at 364 nM in [2], 175 nM in assay [6] and 187 nM in assay [7]. Besides, the figures for the 50% inhibitory concentration (IC50) in assay [3], in assay [4] and in assay [5] were 399 nM, 189 nM and 213 nM, respectively.

Consider `COC(=O)[C@@H]1CN(C)CC[C@@H]1c1cccc2ccccc12`, for which the Ratio is 3 in assay [1] and 2.8 in assay [8]. The Ki is 281 nM in assay [2], 101 nM in [6] and 304 nM in assay [7]. Further, the 50% inhibitory concentration (IC50) in assay [3] came out at 337 nM; in assay [4], 113 nM; in assay [5] it was 326 nM.

For `CNCCC(Oc1ccc(C(F)(F)F)cc1)c1ccccc1` (stereo unspecified) [FLUOXETINE], the IC50 in assay [3] is 193 nM; in assay [4] it was 8.1 nM; in [5] it was over 4500 nM.

Regarding `COC(=O)[C@H]1CN(C)CC[C@H]1c1ccc2ccccc2c1`, the Ratio amounted to 23 in [1] and 3.2 in [8]. Besides, the Ki in assay [2] amounted to 38 nM; in assay [6] it was 12 nM; in assay [7] it was 271 nM. Besides, the figures for the IC50 in [4] and in assay [5] were 13 nM and 293 nM, respectively.

Consider `COC(=O)[C@@H]1CN(C)CC[C@@H]1c1ccc2ccccc2c1`, for which the Ratio in assay [1] is 2.8 and 4.5. For the same compound, the Ki in assay [2] was determined as 34 nM; in assay [6] it was 7.6 nM; in assay [7], 21 nM. Also, the IC50 is 8.2 nM in assay [4] and 23 nM in assay [5].

On to `C=Cc1ccc([C@H]2CCN(C)C[C@H]2C(=O)OC)cc1`, for which the inhibition constant Ki was found to be 175 nM in [2] and 138 nM in assay [6]. Also, the IC50 in assay [3] worked out at 204 nM; in assay [4] it was 155 nM.

Regarding `C=CCc1ccc([C@H]2CCN(C)C[C@H]2C(=O)OC)cc1`, the Ratio was 3.1 in [1] and over 3.5 in assay [8]. The Ki in assay [2] is over 1000 nM; in [6] it was 309 nM; in [7] it was 964 nM. Besides, the IC50 in assay [3] is over 1200 nM; in assay [4], 334 nM; in assay [5], over 1000 nM.

Consider `COC(=O)[C@@H]1CN(C)CC[C@@H]1c1ccc(Cl)cc1`, for which the Ratio in [1] was determined as 0.18; in [8] it was 0.23. Further, the inhibitory constant (Ki) in assay [2] turned out to be 88 nM; in [6], 391 nM; in assay [7] it was 69 nM. Further, the IC50 is 101 nM in assay [3], 440 nM in assay [4] and 75 nM in assay [5].

On to `COC(=O)[C@H]1CN(C)CC[C@@H]1c1ccc2ccccc2c1`, for which the Ratio in [1] amounted to 22.6; in assay [8], 5.7. The inhibition constant Ki in [2] is 241 nM; in assay [6], 42 nM; in [7], 947 nM. Besides, the IC50 in [4] is 46 nM; in [5] it was over 1000 nM.

Usually Ki stands for the equilibrium dissociation constant of an inhibitor or competing ligand from its target. The low end stands for a stronger hold on the target, the high end for a looser hold on the target. The term IC50 denotes the concentration needed to halve the response being measured. A higher IC50 goes with a need for much substance.

For the origin of these results see ChEMBL document CHEMBL1133161 (J Med Chem, 2000).
